The list is not random: actives were taken first. Their share in the collection is about 3.5%.
ABHD4 inh – ABHD4 inhibitors, primary screen, biochemical, fluorescence polarization, mouse. (Lyso)-N-acylphosphatidylethanolamine lipase (Mus musculus), Q8VD66. purified mABHD4, FP-Rh probe fluorescence polarization. inhibition, % at 8.92 µM. 0.54% of 370,000 active. AID 720543, 2013;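 active means inhibition exceeding the mean over every tested compound plus 3 SD, cut at about 30% in these data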
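Assay system: Wild-type mouse ABHD4 protein | Medium: HEPES pH 7.0 buffer, 150 mM NaCl, 0.01% Pluronic F-127 | Incubation: Enzyme–compound pre-incubation 45 min, then probe 60 min, both 25 °C | Technique: Fluorescence polarization with parallel and perpendicular emission, 525/598 nm | Evaluation: % inhibition of FP-Rh probe binding versus controls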
SIAE primary – human SIAE inhibitors, primary screen, biochemical, fluorescence polarization, FP-Rh probe, 1536-well HTS; Sialate O-acetylesterase (Homo sapiens), Q9HAT2; SIAE FP-Rh probe binding; inhibition, % at 9.66 µM; 0.69% of 370,000 active; AID 1053197, 2014;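 active means inhibition above a cutoff: mean of compounds within the control limits plus 3 SD of those, cut at about 17% in these data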
TCR CD3 inh – inhibitors of human TCR-CD3 interaction, primary screen, biochemical, fluorescence, TAMRA-labeled TCR probe; T-cell receptor (TCR); inhibition, % at 9.4 µM; 0.37% of 360,000 active; in the data active means inhibition above about 19%;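 further: recombinant mutant TCR 2C K166C tagged with TAMRA read by polarization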
HTRA1 inh – HTRA1 serine protease inhibitors, primary screen, biochemical, fluorescence polarization, HTS | recombinant HTRA1, FP-rhodamine activity-based probe | AID 504803, 2011 | 0.5% of 340,000 active | Q92743 | inhibition, % at 5.96 µM; in the data active means inhibition above about 36%
PRMT1 FP inh – PRMT1 methyltransferase inhibitors, primary screen, biochemical, fluorescence polarization. recombinant PRMT1, activity-based probe fluorescence polarization. Protein arginine N-methyltransferase 1 (Homo sapiens), Q99873. inhibition, % at 2.79 µM. 1.3% of 370,000 active;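 active means inhibition above about 21% made by adding two undisclosed values, limit read from the data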
Target sequence (Q99873 whole entry, looked up): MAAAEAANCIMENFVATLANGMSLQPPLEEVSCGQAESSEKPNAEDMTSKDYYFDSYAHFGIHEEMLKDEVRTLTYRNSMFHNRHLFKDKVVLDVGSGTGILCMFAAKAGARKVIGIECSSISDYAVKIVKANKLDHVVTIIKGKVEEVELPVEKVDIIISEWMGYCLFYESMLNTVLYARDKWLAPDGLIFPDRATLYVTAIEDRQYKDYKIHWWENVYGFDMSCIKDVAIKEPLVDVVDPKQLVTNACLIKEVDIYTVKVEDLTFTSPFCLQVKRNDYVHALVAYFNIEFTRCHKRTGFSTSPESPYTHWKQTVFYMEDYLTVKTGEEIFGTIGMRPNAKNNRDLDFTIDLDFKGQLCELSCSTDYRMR
rCAG RNA binder – binders of r(CAG) RNA repeats, primary screen, biochemical, fluorescence. r(CAG) RNA repeat, TO-PRO-1 dye displacement fluorescence. inhibition, % at 3 µM. 1.3% of 370,000 active. AID 651821, 2012;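 active means inhibition above the plate cutoff, the mean of all test compounds on that plate plus 3 SD, cut at about 35% in these data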;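 further: higher means more dye released from RNA so lower well fluorescence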
SIAE confirm – human SIAE inhibitors, retest, confirmation, biochemical, fluorescence polarization, FP-Rh probe, triplicate | 13% of 2,300 active | SIAE FP-Rh activity-based probe | shares compounds with SIAE primary | inhibition, % at 9.66 µM | AID 1117263, 2014;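 active means mean inhibition of the replicates above the hit cutoff set in the primary screen, cut at about 17% in these data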;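 further: inhibitors lower polarization as more probe stays unbound to SIAE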
Large screens that a line does not name were inactive (follow-up assays come after a bar, where shown).

COc1cc(NC(=O)c2ccno2)cc(C(=O)Nc2cccc(C(F)(F)F)c2)c1	none
N=c1n(CCN2CCOCC2)c2ccccc2n1CC(=O)c1ccc(Cl)c(Cl)c1	SIAE primary 19.2 | SIAE confirm inactive
O=S(=O)(c1ccccc1F)N1CCC(c2nc3ccccc3o2)CC1	none (no result: TCR CD3 inh, HTRA1 inh)
O=S(=O)(NCC(Nc1ccc(Cl)cc1)c1ccccc1)c1ccc(Cl)cc1 (stereo not drawn)	SIAE primary 19 | SIAE confirm inactive
CSCCC(NC(=O)COc1ccccc1)C(=O)N1CCN(c2ccccc2O)CC1 (stereo not drawn)	SIAE primary 17.8 | SIAE confirm inactive
CCOc1cc(/C=N/Nc2ccc(C(=O)O)cc2)ccc1OC(=O)c1ccccc1C	SIAE primary 26 | SIAE confirm 31
C=CCn1c(SCC(=O)Nc2ccc(-c3nc4ccc(C)cc4s3)cc2)nnc1-c1ccccc1	none
O=C(Cn1cnc2c(oc3ccccc32)c1=O)c1ccccc1	SIAE primary 18 | SIAE confirm inactive
CCOC(=O)C(NC(=O)CC(C)C)(Nc1sc(C)c(CC)c1C#N)C(F)(F)F (stereo not drawn)	none
Cc1cc(Cl)ccc1NC(=O)CN1CCCC1	SIAE primary 23 | SIAE confirm inactive
CCCCN=C(N)NC(=O)OCc1ccccc1	none (no result: TCR CD3 inh, HTRA1 inh)
COC(=O)[C@]12C[C@H](CC(=O)NCc3ccc(OC)c(OC)c3)C(=O)N(Cc3ccc(Cl)cc3Cl)C1=C[C@H](C(C)(C)C)O[C@@H]2C	none (no result: TCR CD3 inh, HTRA1 inh)
CCOC(=O)c1cccc(NC(=O)CN(C)S(=O)(=O)c2ccc(Cl)s2)c1	none (no result: TCR CD3 inh, HTRA1 inh)
COc1ccccc1NC(=S)N/N=C/c1ccc(O)cc1	SIAE primary 19.5 | SIAE confirm inactive
C=CCNC(=O)C(=O)NCC1CCCN1S(=O)(=O)c1cccs1 (stereo not drawn)	SIAE primary 20 | SIAE confirm inactive
CCC[C@@H](/C=C/C(=O)OC(C)(C)C)Sc1ccccc1OC	none (no result: TCR CD3 inh, HTRA1 inh)
CC(OC(=O)/C=C/c1cccc(Cl)c1)C(=O)NC1CCCCC1C (stereo not drawn)	SIAE primary 17.1 | SIAE confirm inactive
O=C(N/N=C/c1cn(Cc2ccccc2)c2ccccc12)c1cc(O)cc(O)c1	SIAE primary 20 | SIAE confirm inactive
CC(OC(=O)C1CCN(S(=O)(=O)c2ccc(Cl)cc2)CC1)C(=O)NC1CCCCC1C (stereo not drawn)	SIAE primary 19.0 | SIAE confirm inactive
O=S(=O)(Nc1nnc(C2CCCCC2)s1)c1ccc(F)cc1	none
COC(=O)[C@]12C[C@H](CC(=O)NCCCN3CCCC3=O)C(=O)N(CCc3ccc(OC)c(OC)c3)C1=C[C@H](C1CCCC1)O[C@@H]2C	none (no result: TCR CD3 inh, HTRA1 inh)
O=Nc1c(O)ccc2cc(S(=O)(=O)O)ccc12	none (no result: ABHD4 inh, SIAE primary, TCR CD3 inh, PRMT1 FP inh, rCAG RNA binder)
CCN1CCN(C(=O)c2ccc(N3CC4CC(C3)c3cccc(=O)n3C4)c(NC(=O)c3cc(OC)cc(OC)c3)c2)CC1 (stereo not drawn)	SIAE primary 26.5 | SIAE confirm inactive
CCOC(=O)[C@]12CCCCC/C=C\1N(CCc1ccc(Cl)cc1)C(=O)[C@H]2CC(=O)NCCCCc1ccccc1	none (no result: TCR CD3 inh, HTRA1 inh)
O=C(Cn1cnc2c(cnn2-c2ccc(F)cc2)c1=O)NCc1ccco1	none
CCOC(Cn1cc([N+](=O)[O-])c(=O)[nH]c1=O)OCC	none
CN(C)C1=C(Cl)C(=O)N(c2ccc(Cl)c(Cl)c2)C1=O	SIAE primary 19 | SIAE confirm inactive
Nc1ccccc1N1C(=O)c2cccc3cccc(c23)C1=O	none (no result: HTRA1 inh)
N#Cc1c(NC(=O)CCN2C(=O)c3ccccc3C2=O)oc(-c2ccccc2)c1-c1ccccc1	none
CCn1c(COc2ccc(Cl)cc2)nnc1SCC(=O)Nc1ccc(Oc2ccccc2)cc1	none (no result: TCR CD3 inh, HTRA1 inh)
COC(=O)c1c[nH]n2c(=O)c(Cl)c(C)nc12	none
